Sampled rows, rich in hits. Any-hit rate of the full collection: about 1.4%.
MT1-MMP act inh: MT1-MMP (human) activation inhibition | P50281 | HT1080 RFP-PRO-GFP cells, GFP/RFP ratio fluorescence, overnight; percent of plate control window, DMSO zero | GFP/RFP ratio change, % at 20 µM | hit rate 0.061% among 360,000 | AID 651647;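 active means GFP/RFP ratio change of at least 30% with cell ATP level not reduced by more than half and red fluorescence within 50% of control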
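Material – HT1080 RFP-PRO-GFP cells · Control set – DMSO wells and RFP-L50D-GFP cells · Incubation – overnight cell settling, then overnight compound exposure, 37 °C, 5% CO2 · Compound dosing – single-point 20 µM compound, 1% DMSO · Read-out – GFP/RFP fluorescence ratio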
hiPSC survival: hiPSC single-cell survival enhancement; ATPlite luminescence; 100% = ROCK inhibitor wells, 0% = DMSO; survival enhancement, % at 20 µM; hit rate 0.044% among 360,000; AID 602274; in the data active means survival enhancement above about 18%;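 further: cells exposed to compounds for 16 hours before the ATP read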
NRP1-CendR mod: alters CendR peptide binding to human NRP-1; inhibition, % at 25 µM; O14786; hit rate 0.85% among 360,000; FAM-RPARPAR peptide binding to NRP-1, fluorescence polarization;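 active means inhibition or corrected inhibition above about 18%, plus a signal ratio from 0.5 to 1.5, limit read from the data, passing the limit was not always enough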
SKN-1 inh: C. elegans SKN-1 inhibition. C. elegans VP596 Pgst-4::GFP/RFP ratio, acrylamide-induced, 24 h. inhibition, % at 21.8 µM. hit rate 0.49% among 360,000;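 active means interference check ratio from 0.5 to 1.5 plus GFP to RFP signal ratio inhibition reaching or exceeding a fixed threshold, cut at about 30% in these data, passing the limit was not always enough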
A number is an active result; n = inactive; x = no result shown; ! = not active in a repeat.

SMILES | MT1-MMP act inh | hiPSC survival | NRP1-CendR mod | SKN-1 inh
O=C(NC(c1ccccc1)c1ccccc1)C1(c2cccs2)CCOCC1 | n | n | n | n
O=S1(=O)C=C(Oc2ccc3ccccc3c2)c2ccccc21 | n | n | n | 37.0
O=C(O)CCC1(C(=O)O)CCC(=O)c2ccccc21 (stereo not drawn) | n | n | n | n
Cc1c(S(=O)(=O)N2CCCC(C(=O)O)C2)cnn1C (stereo not drawn) | n | n | 21.8 | n
O=C(NCCc1ccccc1)C1CCN(S(=O)(=O)c2cccnc2)CC1 | n | n | n | n
COc1ccc(CN2CCN(Cc3ccco3)CC2)cc1OC | n | n | n | n
Cc1ncoc1C(=O)Nc1ccc(Oc2ccccc2)cc1 | n | n | n | n
CC(=O)Nc1cc(F)c2c(c1F)Cc1cc(F)ccc1-2 | n | n | 24 | n
CC(C)NC(=O)COc1coc(CN2CCN(c3cccc(Cl)c3)CC2)cc1=O | n | n | n | n
CN(c1ccc(C(=O)NCc2cccnc2)cc1)S(=O)(=O)c1ccc(Cl)cc1 | n | n | n | n
O=C(NC1CCCCCC1)c1ccc(CS(=O)(=O)Cc2ccc(F)cc2)o1 | n | n | n | n
O=C(O)c1ccc(S(=O)(=O)/N=C2\C=C(Nc3ccccc3F)C(=O)c3ccccc32)cc1 | n | n | 19 | n
O=C(NC1CCCCC1)N(Cc1nc2ccccc2c(=O)[nH]1)C1CCCCC1 | n | 27.9 | n | n
COc1cc(C(=O)Nc2nnc(SCC(=O)NCC3CCCO3)s2)cc(OC)c1OC (stereo not drawn) | n | n | n | n
COc1ccc(NC(=O)Cc2ccc(Cl)c(Cl)c2)cn1 | n | n | n | n
CN(C)C(=O)CSCc1c(Cl)cccc1Cl | n | n | n | n
CC1(OC(=O)c2cccs2)C(=O)C=C2C=C3CCCN3C=C2C1=O (stereo not drawn) | n | n | 41 | n
CCOc1ccc(C2C(C(=O)c3ccc(C)o3)=C(O)C(=O)N2c2cc(C)on2)cc1OC (stereo not drawn) | n | n | 21 | n
Cc1ccc(-c2cc(C(=O)N/N=C/c3cccnc3)c3ccccc3n2)cc1C | n | n | 26 | n
COc1ccc(Br)cc1CSC(=N)N | n | n | n | n
Cc1ncc([N+](=O)[O-])n1CCOC(=O)NC(NCc1ccccc1Cl)C(Cl)(Cl)Cl (stereo not drawn) | n | n | 38 | n
O=C(c1ccc(C(F)(F)F)cc1)C1CCCN(C(=O)Cn2cnnn2)C1 (stereo not drawn) | n | n | n | n
N[C@@H](Cc1ccc(O)cc1)c1nnc([C@H](CO)NC(=O)C2CCNCC2)o1 | n | n | 22 | n
CCOC(=O)C1CCN(Cc2cccc(OC)c2)CC1 | n | n | n | n
COc1ccc(/C=N/NC(=O)c2cc(C34CC5CC(CC(C5)C3)C4)[nH]n2)cc1OC | n | n | 22 | n
SMILES | MT1-MMP act inh | hiPSC survival | NRP1-CendR mod | SKN-1 inh
O=C(Cc1ccc([N+](=O)[O-])cc1)N1CCCCCC1 | n | n | n | n
CCOC(=O)c1c(C)[nH]c(C(=O)COC(=O)c2oc3ccc(OC)cc3c2C)c1C | n | n | n | 37
O=C(c1ccc2nccnc2c1)N1CCN(c2cccc(C(F)(F)F)c2)CC1 | n | n | n | n
CN(C)c1ccc(/C=C(\C#N)C(=O)Nc2nc3c(s2)CCN(Cc2ccccc2)C3)cc1 | n | n | n | 45.3
C=C1C[C@@]23CCC4[C@@](C)(CCC[C@@]4(C)C(=O)O)C2CC[C@]1(O)C3 (stereo partly drawn) | n | n | 32 | n
CCC(C)c1ccc(NS(=O)(=O)c2c(C)[nH]c(=O)[nH]c2=O)cc1 (stereo not drawn) | n | n | n | n
O=C(Cn1ccc(NC(=O)OCc2ccccc2)nc1=O)NCCCn1ccnc1 | n | n | 33 | n
O=C1CC(N2CCN(c3ccccc3)CC2)C(=O)N1c1ccc(Cl)cc1 (stereo not drawn) | n | n | n | n
O=C1/C(=C/c2ccccc2)SC(=S)N1CCCC(=O)N1CCCCC1CCO (stereo not drawn) | n | n | n | n
c1ccc(OCc2cc(-c3ccccc3)no2)cc1 | n | n | n | 45.0
O=C(NCc1cccnc1)c1ccc(S(=O)(=O)Nc2ccccc2)cc1 | n | n | n | n
COc1ccccc1C1C(C(=O)NCc2ccccc2)=C(C)Nc2ncnn21 (stereo not drawn) | n | n | n | 47
CCc1ccc(-c2nc(-c3ccncc3)no2)cc1 | n | n | n | 48
O=c1c2c3c(sc2ncn1/N=C/c1ccncc1)CCCC3 | n | n | n | n
N#Cc1ccc(Nc2nc(-c3ccccc3)cs2)cc1 | n | n | n | n
CCC(Sc1nc2n[nH]c(C)c2c(=N)n1-c1ccc(C)c(Cl)c1)C(=O)N1CCOCC1 (stereo not drawn) | n | n | n | n
c1ccc(CN2CCN(c3cnc4ccccc4n3)CC2)cc1 | n | n | n | n
O=C(N/N=C/c1cccc2ccccc12)c1cc(C2CC2)[nH]n1 | n | n | 22 | n
Cc1oc(-c2ccc(Cl)cc2)cc1C(=O)O | n | n | 44.3 | n

Source: PubChem
